Experimental data reported in ChEMBL document CHEMBL4828755, “A sulfonyl fluoride derivative inhibits EGFRL858R/T790M/C797S by covalent modification of the catalytic lysine” (Eur J Med Chem, 2021).
pIC50: −log10 of the molar value. The source made the active and inactive calls. The calls are words filed in the database; no cut-off is given here.

Experiments:
[1] = molecular target: T1, Inhibitor of nuclear factor kappa-B kinase subunit beta (Homo sapiens) (UniProt O14920); experiment: Inhibition of GST-tagged human full length recombinant IKKbeta expressed in baculovirus expression system at 100 to 1000 nM by Z'-LYTE assay; details: dose 100-1000 nM
T1 sequence (whole entry): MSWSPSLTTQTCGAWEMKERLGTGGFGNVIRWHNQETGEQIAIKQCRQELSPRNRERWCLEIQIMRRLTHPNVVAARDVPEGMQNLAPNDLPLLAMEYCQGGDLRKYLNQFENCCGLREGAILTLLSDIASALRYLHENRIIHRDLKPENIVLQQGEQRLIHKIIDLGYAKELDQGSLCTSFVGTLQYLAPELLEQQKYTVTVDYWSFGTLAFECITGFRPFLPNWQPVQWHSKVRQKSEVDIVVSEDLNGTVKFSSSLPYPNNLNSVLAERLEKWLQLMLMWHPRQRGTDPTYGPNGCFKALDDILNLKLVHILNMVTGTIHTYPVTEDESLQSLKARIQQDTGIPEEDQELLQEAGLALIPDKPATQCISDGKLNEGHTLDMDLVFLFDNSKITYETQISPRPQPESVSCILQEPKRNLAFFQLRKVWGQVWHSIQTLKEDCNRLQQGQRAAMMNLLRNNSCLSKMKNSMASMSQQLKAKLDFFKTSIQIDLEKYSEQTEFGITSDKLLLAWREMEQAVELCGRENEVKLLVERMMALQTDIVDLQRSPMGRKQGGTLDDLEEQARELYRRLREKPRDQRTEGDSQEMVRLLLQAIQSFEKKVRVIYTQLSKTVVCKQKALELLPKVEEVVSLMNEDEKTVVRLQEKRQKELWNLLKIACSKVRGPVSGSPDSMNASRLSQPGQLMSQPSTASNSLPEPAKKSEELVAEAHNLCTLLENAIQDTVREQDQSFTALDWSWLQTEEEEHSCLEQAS

[2] = molecular target: Platelet-derived growth factor receptor alpha (Homo sapiens) (UniProt P16234); experiment: Inhibition of GST-tagged human recombinant PDGFR alpha (550 to 1089 residues) expressed in baculovirus expression system at 100 to 1000 nM by Z'-LYTE assay; details: dose 100-1000 nM
[3] = molecular target: Tyrosine-protein kinase JAK1 (Homo sapiens) (UniProt P23458); experiment: Inhibition of GST-tagged human recombinant JAK1 (866 to 1154 residues) expressed in baculovirus expression system at 1 uM by Z'-LYTE assay
How it was run: (§1)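 Z'-LYTE FRET kinase panel; phosphorylation of a reference peptide measured with ATP at each enzyme's Km. Compounds tested in 1% DMSO at 0.1 and/or 1 μM. Values are means of two independent experiments with standard deviations.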

[4] = tested on: Epidermal growth factor receptor (Homo sapiens), P00533 [L858R,T790M,C797S]; experiment: Inhibition of EGFR L858R/T790M/C797S triple mutant (unknown origin) expressed in mouse Ba/F3 cells assessed as inhibition of EGF-stimulated receptor phosphorylation at 500 nM incubated for 4 hrs followed by EGF stimulation for 10 mins by western blot analysis; type: cell-based; details: BaF3, time 250.0 min
How it was run: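 Ba/F3 cells expressing EGFR L858R/T790M/C797S were treated for 4 h across increasing concentrations (DMSO ≤0.1%), then stimulated with 100 ng/ml EGF for 10 min. Lysates were immunoblotted for pEGFR (Tyr1068), EGFR and actin.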

[5] = molecular target: Tyrosine-protein kinase Blk (Homo sapiens) (UniProt P51451); experiment: Inhibition of His-tagged human full length recombinant BLK expressed in baculovirus expression system at 1 uM by Z'-LYTE assay; how it was run: as §1
[6] = molecular target: RAC-beta serine/threonine-protein kinase (Homo sapiens) (UniProt P31751); experiment: Inhibition of His-tagged full length human recombinant AKT2 expressed in baculovirus expression system at 1 uM by Z'-LYTE assay; how it was run: as §1
[7] = molecular target: Vascular endothelial growth factor receptor 2 (Homo sapiens) (UniProt P35968); experiment: Inhibition of His-tagged human recombinant VEGFR2 (789 to 1356 residues) expressed in baculovirus expression system at 1 uM by Z'-LYTE assay; how it was run: as §1
[8] = molecular target: Epidermal growth factor receptor (Homo sapiens, UniProt P00533, C797S/L858R/T790M); experiment: Inhibition of EGFR L858R/T790M/C797S triple mutant (unknown origin) using […] preincubated with enzyme and ATP at Km for 3 hrs followed by substrate addition and measured after 1 hr by TR-FRET assay
[9] = molecular target: Epidermal growth factor receptor (Homo sapiens, UniProt P00533); type: ADME
[10] = molecular target: Proto-oncogene tyrosine-protein kinase Src (Homo sapiens) (UniProt P12931); experiment: Inhibition of C-terminal His-tagged human recombinant SRC expressed in baculovirus expression system at 1 uM by Z'-LYTE assay; how it was run: as §1
[11] = molecular target: Rho-associated protein kinase 1 (Homo sapiens) (UniProt Q13464); experiment: Inhibition of GST-tagged human recombinant ROCK1 (1 to 535 residues) expressed in baculovirus expression system at 1 uM by Z'-LYTE assay; how it was run: as §1
[12] = molecular target: Cyclin-dependent kinase 5 (Homo sapiens) (UniProt Q00535); experiment: Inhibition of GST/His-tagged human full length recombinant CDK5 expressed in baculovirus expression system at 1 uM by Z'-LYTE assay; how it was run: as §1
[13] = molecular target: Mitogen-activated protein kinase 14 (Homo sapiens) (UniProt Q16539); experiment: Inhibition of GST-tagged human full length recombinant p38 alpha expressed in Escherichia coli at 1 uM by Z'-LYTE assay; how it was run: as §1
Chain of Mitogen-activated protein kinase 14 (Homo sapiens) (Q16539 whole entry): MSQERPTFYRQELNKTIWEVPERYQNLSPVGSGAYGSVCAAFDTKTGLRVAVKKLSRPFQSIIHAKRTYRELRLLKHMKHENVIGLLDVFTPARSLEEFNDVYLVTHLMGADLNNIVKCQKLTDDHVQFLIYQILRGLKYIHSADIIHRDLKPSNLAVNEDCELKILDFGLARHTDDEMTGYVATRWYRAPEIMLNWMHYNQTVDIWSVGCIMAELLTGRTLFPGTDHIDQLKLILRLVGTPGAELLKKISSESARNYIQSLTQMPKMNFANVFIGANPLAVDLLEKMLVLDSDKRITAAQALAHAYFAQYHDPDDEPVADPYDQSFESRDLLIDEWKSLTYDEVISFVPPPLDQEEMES

Chain of Epidermal growth factor receptor (Homo sapiens, UniProt P00533) (P00533 whole entry): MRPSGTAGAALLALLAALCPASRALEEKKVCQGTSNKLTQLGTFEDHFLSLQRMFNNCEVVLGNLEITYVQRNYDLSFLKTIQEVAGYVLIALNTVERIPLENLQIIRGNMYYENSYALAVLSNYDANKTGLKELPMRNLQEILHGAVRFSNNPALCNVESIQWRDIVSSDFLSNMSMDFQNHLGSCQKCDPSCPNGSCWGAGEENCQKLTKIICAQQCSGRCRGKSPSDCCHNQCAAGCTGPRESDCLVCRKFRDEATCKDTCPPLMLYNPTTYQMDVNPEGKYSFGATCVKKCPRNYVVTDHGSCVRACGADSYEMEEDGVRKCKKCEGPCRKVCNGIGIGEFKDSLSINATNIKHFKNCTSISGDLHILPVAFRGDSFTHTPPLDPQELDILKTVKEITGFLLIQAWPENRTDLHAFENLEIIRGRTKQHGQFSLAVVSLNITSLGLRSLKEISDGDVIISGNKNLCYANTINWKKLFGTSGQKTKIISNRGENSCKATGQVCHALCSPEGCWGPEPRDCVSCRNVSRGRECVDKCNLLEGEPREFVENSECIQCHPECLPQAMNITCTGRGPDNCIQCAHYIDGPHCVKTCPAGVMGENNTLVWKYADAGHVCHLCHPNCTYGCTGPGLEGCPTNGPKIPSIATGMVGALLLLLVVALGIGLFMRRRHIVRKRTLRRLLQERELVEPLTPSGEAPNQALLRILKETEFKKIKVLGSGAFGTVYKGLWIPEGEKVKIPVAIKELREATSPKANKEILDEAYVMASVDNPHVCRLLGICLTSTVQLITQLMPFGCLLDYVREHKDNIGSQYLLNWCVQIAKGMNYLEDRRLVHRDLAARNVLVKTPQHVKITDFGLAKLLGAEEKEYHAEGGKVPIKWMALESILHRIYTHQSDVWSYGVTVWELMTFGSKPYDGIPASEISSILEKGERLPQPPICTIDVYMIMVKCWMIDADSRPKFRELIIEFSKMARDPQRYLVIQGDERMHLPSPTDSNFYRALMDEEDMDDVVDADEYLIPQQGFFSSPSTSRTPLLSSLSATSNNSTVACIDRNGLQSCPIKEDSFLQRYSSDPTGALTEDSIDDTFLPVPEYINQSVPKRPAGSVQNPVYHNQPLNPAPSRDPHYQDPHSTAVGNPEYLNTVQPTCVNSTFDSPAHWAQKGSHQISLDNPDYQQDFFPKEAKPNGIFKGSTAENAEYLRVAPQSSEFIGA
Chain of Rho-associated protein kinase 1 (Homo sapiens) (Q13464 2-1354 limits assumed): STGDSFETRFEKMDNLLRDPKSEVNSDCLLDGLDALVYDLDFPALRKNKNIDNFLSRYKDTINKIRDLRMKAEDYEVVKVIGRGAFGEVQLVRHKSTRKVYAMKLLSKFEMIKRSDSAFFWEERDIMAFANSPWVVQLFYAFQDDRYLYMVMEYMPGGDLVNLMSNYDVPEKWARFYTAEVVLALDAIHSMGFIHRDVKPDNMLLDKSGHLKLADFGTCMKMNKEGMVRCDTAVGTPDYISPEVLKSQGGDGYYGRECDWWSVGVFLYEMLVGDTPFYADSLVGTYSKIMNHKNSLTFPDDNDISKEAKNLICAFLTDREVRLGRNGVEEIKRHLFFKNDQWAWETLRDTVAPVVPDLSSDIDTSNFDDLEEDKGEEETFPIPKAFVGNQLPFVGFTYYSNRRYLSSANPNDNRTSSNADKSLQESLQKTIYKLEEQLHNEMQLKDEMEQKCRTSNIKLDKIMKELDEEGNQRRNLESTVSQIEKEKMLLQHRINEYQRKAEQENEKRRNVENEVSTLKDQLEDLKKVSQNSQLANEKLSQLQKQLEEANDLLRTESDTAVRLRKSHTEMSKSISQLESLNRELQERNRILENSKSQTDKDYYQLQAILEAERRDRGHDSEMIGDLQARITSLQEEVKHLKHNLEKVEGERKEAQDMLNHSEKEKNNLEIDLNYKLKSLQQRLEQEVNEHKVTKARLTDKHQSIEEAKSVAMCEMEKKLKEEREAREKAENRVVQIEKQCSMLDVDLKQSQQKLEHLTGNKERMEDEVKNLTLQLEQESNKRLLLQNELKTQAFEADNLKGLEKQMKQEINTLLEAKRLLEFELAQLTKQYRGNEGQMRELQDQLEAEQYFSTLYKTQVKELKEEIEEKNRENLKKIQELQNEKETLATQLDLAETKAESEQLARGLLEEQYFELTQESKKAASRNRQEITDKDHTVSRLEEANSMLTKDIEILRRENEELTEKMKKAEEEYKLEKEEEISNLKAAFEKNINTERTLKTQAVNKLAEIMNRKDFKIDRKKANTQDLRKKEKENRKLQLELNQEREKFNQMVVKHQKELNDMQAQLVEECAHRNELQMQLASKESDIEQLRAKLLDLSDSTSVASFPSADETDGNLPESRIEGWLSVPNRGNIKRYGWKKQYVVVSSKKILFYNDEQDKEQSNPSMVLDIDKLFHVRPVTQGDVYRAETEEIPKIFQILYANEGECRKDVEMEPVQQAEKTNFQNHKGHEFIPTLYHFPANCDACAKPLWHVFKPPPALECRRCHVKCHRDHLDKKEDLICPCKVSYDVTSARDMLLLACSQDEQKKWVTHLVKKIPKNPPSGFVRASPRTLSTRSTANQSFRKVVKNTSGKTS
Chain of Tyrosine-protein kinase Blk (Homo sapiens) (P51451 2-505 limits assumed): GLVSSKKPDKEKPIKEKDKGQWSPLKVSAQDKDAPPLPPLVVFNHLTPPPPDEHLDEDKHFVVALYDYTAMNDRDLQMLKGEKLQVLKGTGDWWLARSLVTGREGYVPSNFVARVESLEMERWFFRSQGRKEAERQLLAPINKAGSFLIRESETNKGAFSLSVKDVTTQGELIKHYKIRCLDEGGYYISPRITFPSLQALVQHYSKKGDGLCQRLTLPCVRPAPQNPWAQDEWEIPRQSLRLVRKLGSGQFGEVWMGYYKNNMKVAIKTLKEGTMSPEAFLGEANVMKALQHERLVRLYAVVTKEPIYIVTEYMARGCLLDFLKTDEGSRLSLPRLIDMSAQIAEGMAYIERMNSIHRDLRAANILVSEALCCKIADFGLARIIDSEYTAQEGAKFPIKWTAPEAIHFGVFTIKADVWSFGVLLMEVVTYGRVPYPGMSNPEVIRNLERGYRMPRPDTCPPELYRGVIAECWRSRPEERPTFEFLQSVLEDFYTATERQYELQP
Chain of Epidermal growth factor receptor (Homo sapiens), P00533 [L858R,T790M,C797S] (P00533 whole entry T790M/C797S/L858R): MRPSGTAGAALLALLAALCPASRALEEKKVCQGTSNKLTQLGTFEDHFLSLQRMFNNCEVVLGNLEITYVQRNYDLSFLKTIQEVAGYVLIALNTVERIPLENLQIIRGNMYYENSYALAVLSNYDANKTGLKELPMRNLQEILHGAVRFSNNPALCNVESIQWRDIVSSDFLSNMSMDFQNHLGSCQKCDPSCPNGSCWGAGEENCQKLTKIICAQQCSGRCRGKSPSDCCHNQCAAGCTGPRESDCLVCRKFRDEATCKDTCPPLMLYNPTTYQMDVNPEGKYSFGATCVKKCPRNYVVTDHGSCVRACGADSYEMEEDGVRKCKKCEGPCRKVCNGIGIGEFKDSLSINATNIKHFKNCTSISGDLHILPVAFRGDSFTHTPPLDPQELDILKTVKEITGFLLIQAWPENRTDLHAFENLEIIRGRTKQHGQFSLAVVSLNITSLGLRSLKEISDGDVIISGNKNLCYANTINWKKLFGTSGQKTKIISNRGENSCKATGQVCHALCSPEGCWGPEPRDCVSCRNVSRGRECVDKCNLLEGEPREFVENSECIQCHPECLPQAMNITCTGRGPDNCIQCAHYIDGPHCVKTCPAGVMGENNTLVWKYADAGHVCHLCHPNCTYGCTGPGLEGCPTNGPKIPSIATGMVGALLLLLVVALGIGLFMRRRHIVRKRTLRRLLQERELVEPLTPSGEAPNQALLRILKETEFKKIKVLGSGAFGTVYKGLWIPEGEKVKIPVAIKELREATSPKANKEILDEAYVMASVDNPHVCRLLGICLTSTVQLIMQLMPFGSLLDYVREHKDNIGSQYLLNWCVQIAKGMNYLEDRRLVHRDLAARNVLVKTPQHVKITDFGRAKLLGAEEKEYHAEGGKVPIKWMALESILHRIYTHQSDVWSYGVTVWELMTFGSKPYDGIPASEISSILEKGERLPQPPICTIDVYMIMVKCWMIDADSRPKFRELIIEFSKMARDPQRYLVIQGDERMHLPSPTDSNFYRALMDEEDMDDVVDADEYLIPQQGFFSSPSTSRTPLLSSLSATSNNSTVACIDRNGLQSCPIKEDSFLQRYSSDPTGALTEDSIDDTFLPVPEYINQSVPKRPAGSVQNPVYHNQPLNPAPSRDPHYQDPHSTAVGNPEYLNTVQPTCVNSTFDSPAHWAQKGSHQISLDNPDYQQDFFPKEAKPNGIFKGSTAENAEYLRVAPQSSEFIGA
Chain of Cyclin-dependent kinase 5 (Homo sapiens) (Q00535 whole entry, looked up): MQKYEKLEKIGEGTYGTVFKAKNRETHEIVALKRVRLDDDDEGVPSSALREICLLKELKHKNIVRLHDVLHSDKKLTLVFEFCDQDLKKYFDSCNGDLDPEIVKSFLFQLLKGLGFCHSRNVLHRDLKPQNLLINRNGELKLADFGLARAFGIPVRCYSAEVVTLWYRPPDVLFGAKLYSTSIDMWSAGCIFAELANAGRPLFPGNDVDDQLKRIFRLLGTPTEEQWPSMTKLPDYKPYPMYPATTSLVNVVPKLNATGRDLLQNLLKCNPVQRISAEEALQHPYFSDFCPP

Row | SMILES | inhibition [1] | inhibition [2] | inhibition [3] | inhibition [4] [%] | inhibition [5] [%] | inhibition [6] [%] | inhibition [7] [%] | pIC50 [8] | pIC50 [9] | inhibition [10] [%] | inhibition [11] [%] | inhibition [12] [%] | inhibition [13] [%]
1 | C#CCNC(=O)c1cc(Nc2cc(C3CC3)[nH]n2)nc(N2CCN(Cc3ccc(S(=O)(=O)F)cc3)CC2)n1 | inactive | inactive |  |  |  |  |  |  |  |  |  |  | 
2 | COc1cc(N2CCN(C(C)=O)CC2)ccc1Nc1ncc(Cl)c(Nc2ccc(NCc3ccc(S(=O)(=O)F)cc3)cc2)n1 |  |  | Active | 100 | 100 | 90 | < 25 | 8.55 | 6.68 | 100 | < 25 | 90 | < 25
